This note sets out measurements from ChEMBL document CHEMBL3600297, “N-Sulfonyl-aminobiaryls as Antitubulin Agents and Inhibitors of Signal Transducers and Activators of Transcription 3 (STAT3) Signaling” (J Med Chem, 2015).

Broadly, the GI50 is the concentration giving 50% growth inhibition. The term IC50 denotes the concentration needed to halve the response being measured.

The structures appear in SMILES notation. Activity calls are given as the source filed them. No cut-off for these calls is given here.

One assay concerns ASPC1. The experiment in a line: Cytotoxicity against human AsPC1 cells assessed as growth inhibition after 48 hrs by sulforhodamine B assay. The assay is classed as functional. To be noted: ASPC1, 48 h. Summed up:
(§1)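 Seeded at (3−5) × 10^3 cells/well. A time-zero plate was TCA-fixed after attachment. Next day, cells got vehicle (0.1% DMSO) or a rising concentration gradient for 48 h, then 10% TCA fixation, 0.4% SRB in 1% AcOH, A515 read. GI50 taken relative to the time-zero absorbance; at least three independent runs, mean ± SD.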
On the technique in general: In SRB staining, fixed cells bind dye roughly in proportion to their protein.

Assay [1] is described as follows: Cytotoxicity against human Hep3B cells assessed as growth inhibition after 48 hrs by sulforhodamine B assay. The assay is classed as functional, Hep 3B2. Summed up: as §1
For a further assay, the system named is PC-3. Briefly: Cytotoxicity against human PC3 cells assessed as growth inhibition after 48 hrs by sulforhodamine B assay. The assay is classed as functional. To be noted: PC-3, 48 h. The gist of the method:
as §1

Assay [2] deals with A549. The experiment in a line: Cytotoxicity against human A549 cells assessed as growth inhibition after 48 hrs by sulforhodamine B assay. To be noted: A549, 48 h. The assay is classed as functional. The gist of the method:
as §1

The next assay has as its target Tubulin. Briefly: Displacement of [3H]-colchicine from tubulin (unknown origin) preincubated with protein for 1 hr followed by [3H]-colchicine addition measured after 3 hrs by scintillation counting analysis. The assay is classed as protein-complex assay, Homo sapiens. A general note: Loss of bound radioactivity is the signal in a displacement assay; it reports binding, not function.

The target of assay [3] is T1, Tubulin (Sus scrofa) (UniProt P02554+P02550). Briefly: Inhibition of porcine tubulin polymerization measured every min for 30 mins by spectrophotometric analysis. The assay is classed as protein assay. Summed up: (§2)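 Cold porcine tubulin (>99% pure) in G-PEM buffer (80 mM PIPES, 2 mM MgCl2, 0.5 mM EGTA, 1 mM GTP, pH 6.9) with 15% glycerol, with or without compound. Kinetic turbidity at 340 nm, read each minute for 30 min at 37 °C. DMSO control.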
T1 sequence (P02550 whole entry, looked up): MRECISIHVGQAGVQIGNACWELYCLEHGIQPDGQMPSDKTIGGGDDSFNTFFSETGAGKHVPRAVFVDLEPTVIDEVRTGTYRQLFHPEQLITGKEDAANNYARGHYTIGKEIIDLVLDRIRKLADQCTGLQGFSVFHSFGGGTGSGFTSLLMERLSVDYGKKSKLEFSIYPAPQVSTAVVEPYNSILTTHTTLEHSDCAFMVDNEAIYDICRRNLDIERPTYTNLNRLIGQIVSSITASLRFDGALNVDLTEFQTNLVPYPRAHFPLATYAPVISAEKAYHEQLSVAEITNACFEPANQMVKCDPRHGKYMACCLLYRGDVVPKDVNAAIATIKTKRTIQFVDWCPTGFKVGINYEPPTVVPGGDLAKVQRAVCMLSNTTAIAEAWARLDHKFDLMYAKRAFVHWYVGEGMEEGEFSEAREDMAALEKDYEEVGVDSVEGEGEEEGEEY
T1 sequence (P02554 whole entry, looked up): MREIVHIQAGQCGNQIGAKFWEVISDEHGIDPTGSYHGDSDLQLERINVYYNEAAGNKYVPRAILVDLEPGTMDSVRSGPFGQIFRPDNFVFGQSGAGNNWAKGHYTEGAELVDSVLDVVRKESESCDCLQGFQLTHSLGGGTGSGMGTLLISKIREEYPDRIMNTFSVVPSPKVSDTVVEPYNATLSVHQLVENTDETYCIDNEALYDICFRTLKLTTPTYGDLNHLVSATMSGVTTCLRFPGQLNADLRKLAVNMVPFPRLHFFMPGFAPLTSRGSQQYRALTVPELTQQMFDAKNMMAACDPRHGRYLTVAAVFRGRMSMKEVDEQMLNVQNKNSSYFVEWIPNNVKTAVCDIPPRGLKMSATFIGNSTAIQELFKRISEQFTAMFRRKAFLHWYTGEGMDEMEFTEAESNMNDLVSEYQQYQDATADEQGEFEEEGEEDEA

Assay [4] addresses T1, Tubulin (Sus scrofa). Briefly: Inhibition of porcine tubulin polymerization at 10 uM measured every min for 30 mins by spectrophotometric analysis. The assay is classed as protein assay. Summed up:
as §2

In assay [5] the test system is A549. Briefly: Induction of microtubule destabilization in human A549 cells at 1 uM after 24 hrs by DAPI staining-based immunofluorescence confocal microscopic analysis. The assay is classed as cell-based. Summed up: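 A549 seeded sparsely on chamber slides and treated 24 h; cold MeOH fixation (−20 °C, 15 min), blocked with 0.1% Triton X-100 in PBS 30 min at 37 °C. Monoclonal anti-β-tubulin 1 h at 37 °C, then FITC anti-mouse IgG, DAPI nuclear counterstain; confocal imaging.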

The subject of assay [6] is A549. Briefly: Effect on G2/M phase in human A549 cells after 24 hrs by propidium iodide staining-based flow cytometric analysis. The assay is classed as functional, cell-based. Summed up:
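A549 given the indicated concentration for 24 h, fixed in 75% ethanol overnight at −20 °C, washed in cold PBS, 30 min in phosphate–citric acid buffer pH 7.8 at room temperature. Stained with propidium iodide buffer containing 0.1% Triton X-100 and RNase A; DNA content read on a FACScan.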

Regarding `COc1ccc(S(=O)(=O)Nc2cccnc2Nc2ccc(O)cc2)cc1` [ABT-751], the 50% growth inhibitory concentration (GI50) in the assay with ASPC1 amounted to 4110 nM; in [1], 840 nM; in the assay with PC-3 it was 620 nM; in the assay with A549 [2], 5330 nM.
Regarding `COc1ccc(S(=O)(=O)Nc2ccccc2-c2ccc(C#N)c(F)c2)cc1`, the half-maximal inhibitory concentration (IC50) on Tubulin turned out to be 670 nM. On Tubulin (Sus scrofa) [3], the inhibition result was “Dose-dependent effect”.
On to `CC[C@]1(O)C[C@H]2CN(CCc3c([nH]c4ccccc34)[C@@](C(=O)OC)(c3cc4c(cc3OC)N(C=O)[C@H]3[C@@](O)(C(=O)OC)[C@H](OC(C)=O)[C@]5(CC)C=CCN6CC[C@]43[C@@H]65)C2)C1`, for which the inhibition result at Tubulin (Sus scrofa) [4] is “Active”. Moreover, in the assay with A549 [5], the outcome was Active.
As to `COc1ccc(S(=O)(=O)N(CCCl)c2ccccc2-c2ccc(C#N)cc2)cc1`, the GI50 was determined as 4790 nM with ASPC1, 1550 nM in assay [1], 6520 nM in the assay with PC-3 and 1500 nM in the assay with A549 [2].
As to `Cc1ccc(S(=O)(=O)OCC(=O)Nc2ccc(C(=O)O)c(O)c2)cc1`, the result in the assay with A549 [6] was inactive.
Consider `COc1ccc(S(=O)(=O)Nc2ccccc2-c2ccc(F)c(F)c2)cc1`, for which the GI50 came to 280 nM in the assay on ASPC1, 150 nM in assay [1], 190 nM with PC-3 and 300 nM with A549 [2].
